# Measured values from ChEMBL document CHEMBL2417469, “Synthesis of novel analogs of 2-pyrazoline obtained from [(7-chloroquinolin-4-yl)amino]chalcones and hydrazine as potential antitumor and antimalarial agents” (Eur J Med Chem, 2013).
# Experiments:
# Format in all cases: functional
# Plasmodium falciparum = experiment: Antimalarial activity against Plasmodium falciparum NF54 infected in human serum at 20 ug/ml after 48 hrs by fluorometric method
# Method in brief: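 Asynchronous P. falciparum NF54 at 1.5–2% parasitemia, 5% hematocrit in RPMI with 10% human serum, exposed 48 h at 37 °C under 90% N2/5% CO2/5% O2 at the stated concentration; parasite DNA stained with ethidium bromide after proteinase K lysis; viability % = (Flu treated − medium)/(Flu untreated − medium) ×100; triplicate.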
# MDA-MB-468 = experiment: Cytotoxicity against human MDA-MB-468 cells after 48 hrs by SRB assay; details: MDA-MB-468, 48 h
# Method in brief: (§1)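 NCI 60-cell-line screen. Cells preincubated 24 h at 37 °C, 5% CO2; time-zero plates TCA-fixed. Compounds dissolved in DMSO and tested at five concentrations (100, 10, 1.0, 0.1, 0.01 µM) for 48 h continuous exposure. Adherent cells fixed with cold TCA (10% final), then SRB stained; absorbance at 515 nm. GI50, TGI and LC50 calculated from growth relative to time-zero and untreated controls.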
# BT-549 = experiment: Cytotoxicity against human BT549 cells after 48 hrs by SRB assay; details: BT-549, 48 h; method in brief: as §1
# T47D = experiment: Cytotoxicity against human T47D cells after 48 hrs by SRB assay
# Method in brief: (§2)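 NCI 60-cell screen. Cells grew 24 h (37 °C, 5% CO2) before compound was added. Compounds were in DMSO and diluted in medium with gentamicin, then tested at five levels (100, 10, 1.0, 0.1, 0.01 µM) with 48 h continuous exposure. Adherent cells were fixed with TCA (10% final) and stained with 0.4% SRB, absorbance read at 515 nm. A time-zero plate was included. LC50 is the concentration giving 50% loss of protein relative to time zero.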
# SN12C = experiment: Cytotoxicity against human SN12C cells after 48 hrs by SRB assay; method in brief: as §1
# CAKI-1 = experiment: Cytotoxicity against human Caki1 cells after 48 hrs by SRB assay; details: CAKI-1, 48 h; method in brief: as §1
# RXF 393 = experiment: Cytotoxicity against human RXF393 cells after 48 hrs by SRB assay; details: RXF 393, 48 h; method in brief: as §1
# SK-OV-3 = experiment: Cytotoxicity against human SKOV3 cells after 48 hrs by SRB assay; details: SK-OV-3, 48 h; method in brief: as §1
# NCI/ADR-RES = experiment: Cytotoxicity against human NCI/ADR-RES cells after 48 hrs by SRB assay; method in brief: as §1
# OVCAR-8 = experiment: Cytotoxicity against human OVCAR8 cells after 48 hrs by SRB assay; details: OVCAR-8, 48 h; method in brief: as §1
# IGROV-1 = experiment: Cytotoxicity against human IGROV1 cells after 48 hrs by SRB assay; details: IGROV-1, 48 h; method in brief: as §1
# UACC-62 = experiment: Cytotoxicity against human UACC62 cells after 48 hrs by SRB assay; details: UACC-62, 48 h; method in brief: as §2
# SK-MEL-5 = experiment: Cytotoxicity against human SK-MEL-5 cells after 48 hrs by SRB assay; details: SK-MEL-5, 48 h; method in brief: as §1
# MDA-MB-435 = experiment: Cytotoxicity against human MDA-MB-435 cells after 48 hrs by SRB assay; details: MDA-MB-435, 48 h; method in brief: as §1
# M14 = experiment: Cytotoxicity against human M14 cells after 48 hrs by SRB assay; details: M14, 48 h; method in brief: as §1
# Malme-3M = experiment: Cytotoxicity against human MALME-3M cells after 48 hrs by SRB assay; method in brief: as §1
# U-251 = experiment: Cytotoxicity against human U251 cells after 48 hrs by SRB assay; details: U-251, 48 h; method in brief: as §2
# LOX IMVI = experiment: Cytotoxicity against human LOXIMVI cells after 48 hrs by SRB assay; method in brief: as §1
# SF-539 = experiment: Cytotoxicity against human SF539 cells after 48 hrs by SRB assay; details: SF-539, 48 h; method in brief: as §1
# SF-295 = experiment: Cytotoxicity against human SF295 cells after 48 hrs by SRB assay; details: SF-295, 48 h; method in brief: as §1
# SF-268 = experiment: Cytotoxicity against human SF268 cells after 48 hrs by SRB assay; details: SF-268, 48 h; method in brief: as §1
# KM12 = experiment: Cytotoxicity against human KM12 cells after 48 hrs by SRB assay; details: KM12, 48 h; method in brief: as §1
# HCT-15 = experiment: Cytotoxicity against human HCT15 cells after 48 hrs by SRB assay; details: HCT-15, 48 h; method in brief: as §1
# HT-29 = experiment: Cytotoxicity against human HT-29 cells after 48 hrs by SRB assay; details: HT-29, 48 h; method in brief: as §1
# HCT-116 = experiment: Cytotoxicity against human HCT116 cells after 48 hrs by SRB assay; details: HCT-116, 48 h; method in brief: as §1
# HCC 2998 = experiment: Cytotoxicity against human HCC2998 cells after 48 hrs by SRB assay; details: HCC 2998, 48 h; method in brief: as §1
# COLO 205 = experiment: Cytotoxicity against human COLO205 cells after 48 hrs by SRB assay; details: COLO 205, 48 h; method in brief: as §1
# NCI-H460 = experiment: Cytotoxicity against human NCI-H460 cells after 48 hrs by SRB assay; details: NCI-H460, 48 h; method in brief: as §1
# NCI-H226 = experiment: Cytotoxicity against human NCI-H226 cells after 48 hrs by SRB assay; details: NCI-H226, 48 h; method in brief: as §1
# SR = experiment: Cytotoxicity against human SR cells after 48 hrs by SRB assay; method in brief: as §2
# A549 = experiment: Cytotoxicity against human A549/ATCC cells after 48 hrs by SRB assay; details: A549, 48 h; method in brief: as §1
# RPMI-8226 = experiment: Cytotoxicity against human RPMI8226 cells after 48 hrs by SRB assay; details: RPMI-8226, 48 h; method in brief: as §1
# [1] = read-out: LC50 (the source's name)
smiles,measurement,setting,value
Cc1ccc(C2CC(c3ccc(Nc4ccnc5cc(Cl)ccc45)cc3)=NN2C=O)cc1 (stereo not drawn),inhibition at 20 µg/mL,Plasmodium falciparum,0%
same,GI50,MDA-MB-468,1510 nM
same,LC50,MDA-MB-468,> 100 µM
same,GI50,BT-549,1650 nM
same,LC50 (50% net cell kill vs time zero),BT-549,> 100 µM
same,GI50,T47D,1510 nM
same,LC50 (concentration giving 50% cell kill relative to time zero),T47D,> 100 µM
same,GI50,SN12C,7.23 µM
same,LC50 (50% net cell kill relative to time zero),SN12C,> 100 µM
same,GI50,CAKI-1,> 100 µM
same,LC50,CAKI-1,> 100 µM
same,GI50,RXF 393,4.89 µM
same,LC50 (concentration killing 50% of cells),RXF 393,> 100 µM
same,GI50,SK-OV-3,> 100 µM
same,LC50 (concentration killing 50% of cells),SK-OV-3,> 100 µM
same,GI50,NCI/ADR-RES,5.22 µM
same,CC50,NCI/ADR-RES; [1],> 100 µM
same,GI50,OVCAR-8,> 100 µM
same,LC50 (50% net cell kill),OVCAR-8,> 100 µM
same,GI50,IGROV-1,26.6 µM
same,LC50 (concentration killing 50% of cells relative to time zero),IGROV-1,> 100 µM
same,GI50,UACC-62,4.13 µM
same,CC50,UACC-62; [1],> 100 µM
same,GI50,SK-MEL-5,1740 nM
same,LC50 (concentration killing 50% of cells present at time zero),SK-MEL-5,> 100 µM
same,GI50,MDA-MB-435,1950 nM
same,LC50,MDA-MB-435,> 100 µM
same,GI50,M14,6.88 µM
same,CC50,M14; [1],> 100 µM
same,GI50,Malme-3M,> 100 µM
same,LC50,Malme-3M,> 100 µM
same,GI50,U-251,> 100 µM
same,CC50,U-251; [1],> 100 µM
same,GI50,LOX IMVI,4.11 µM
same,LC50,LOX IMVI,> 100 µM
same,GI50,SF-539,> 100 µM
same,CC50,SF-539; [1],> 100 µM
same,GI50,SF-295,4 µM
same,LC50,SF-295,> 100 µM
same,GI50,SF-268,8.61 µM
same,LC50,SF-268,> 100 µM
same,GI50,KM12,6.64 µM
same,LC50 (concentration killing 50% of cells),KM12,> 100 µM
same,GI50,HCT-15,2780 nM
same,LC50 (concentration killing 50% of cells relative to time zero),HCT-15,> 100 µM
same,GI50,HT-29,6.09 µM
same,LC50,HT-29,> 100 µM
same,GI50,HCT-116,25.2 µM
same,LC50,HCT-116,> 100 µM
same,GI50,HCC 2998,7.44 µM
same,LC50,HCC 2998,> 100 µM
same,GI50,COLO 205,4.59 µM
same,LC50,COLO 205,> 100 µM
same,GI50,NCI-H460,> 100 µM
same,LC50,NCI-H460,> 100 µM
same,GI50,NCI-H226,> 100 µM
same,LC50 (50% lethal concentration),NCI-H226,> 100 µM
same,GI50,SR,3.18 µM
same,LC50,SR,> 100 µM
same,GI50,A549,9.86 µM
same,CC50,A549; [1],> 100 µM
same,GI50,RPMI-8226,2180 nM
same,LC50 (concentration killing 50% of cells),RPMI-8226,> 100 µM
